{
  "source": "ChEMBL document CHEMBL1123190",
  "about": "“Synthesis and biological evaluation of cyclic analogues of 1-carnitine as potential agents in the treatment of myocardial ischemia” (J Med Chem, 1986)",
  "note": "“And” between values parts separate entries of the source, which are not always exact repeats. Identical values can stand only once.",
  "data": [
    {"target": "T1, Mitochondrial carnitine/acylcarnitine carrier protein (Rattus norvegicus) (UniProt P97521)", "T1 sequence (whole entry)": "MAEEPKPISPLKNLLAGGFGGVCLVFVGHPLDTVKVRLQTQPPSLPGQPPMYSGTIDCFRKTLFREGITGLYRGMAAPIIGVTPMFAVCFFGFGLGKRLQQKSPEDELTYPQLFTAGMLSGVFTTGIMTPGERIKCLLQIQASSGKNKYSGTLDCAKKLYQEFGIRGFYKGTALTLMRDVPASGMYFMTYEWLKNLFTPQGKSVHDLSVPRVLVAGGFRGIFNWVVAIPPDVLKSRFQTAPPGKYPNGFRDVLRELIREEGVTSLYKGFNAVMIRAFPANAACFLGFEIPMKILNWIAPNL", "test": "Affinity of compound towards the carnitine/acylcarnitine translocase was determined by monitoring the efflux of [14C]L-carnitine from isolated rat heart mitochondria", "in_short": "(§1)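 Isolated rat heart mitochondria (differential centrifugation) in 200 mM D-mannitol/50 mM Tris-HCl pH 7.4 with rotenone, oligomycin and antimycin A were loaded with l-carnitine plus [14C]-l-carnitine for 3 min at 28 °C, then washed. Compound at 3 or 50 mM, or water control, was added; efflux ran 1 min on ice and was quenched with mersalyl. Supernatant was scintillation-counted, and % efflux was calculated against control and total radioactivity. Mean of three.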", "values": [
      {"smiles": "CCCCCCCCCCCCCCCC(=O)O[C@@H]1C[C@@H](C(=O)O)[N+](C)(C)C1", "Experimental DPM": "5890 and 8870"},
      {"smiles": "O=C(O)[C@@H]1CCCN1", "Experimental DPM": 5050},
      {"smiles": "O=C(O)[C@@H]1C[C@@H](O)CN1", "Experimental DPM": 5350},
      {"smiles": "C[N+]1(C)CCC[C@H]1C(=O)[O-]", "Experimental DPM": 5570},
      {"smiles": "O=C(O)C1CCCNC1", "note": "(stereo not given)", "Experimental DPM": 4130},
      {"smiles": "O=C(O)C1CCCCN1", "note": "(stereo not given)", "Experimental DPM": 4280},
      {"smiles": "CCCCCCCCCCCCCCCC(=O)OC(CN)CC(=O)O", "note": "(stereo not given)", "Experimental DPM": 3470},
      {"smiles": "NCC(O)CC(=O)O", "note": "(stereo not given)", "Experimental DPM": 4220}
    ]},
    {"target": "T1, Mitochondrial carnitine/acylcarnitine carrier protein (Rattus norvegicus)", "test": "Affinity of compound towards the carnitine/acylcarnitine translocase was determined by monitoring the efflux of [14C]L-carnitine from isolated rat heart mitochondria at 3 mM conc.", "in_short": "as §1", "units": {"Trans": "%"}, "values": [
      {"smiles": "C[N+]1(C)CCCC(C(=O)O)C1", "note": "(stereo not given)", "Experimental DPM": 4030, "Total DPM": 10900, "Trans": 0},
      {"smiles": "C[N+]1(C)CCC[C@H]1C(=O)[O-]", "Total DPM": 12200, "Trans": 3.17},
      {"smiles": "C[N+](C)(C)[C@@H]1CCCC[C@H]1C(=O)O", "Experimental DPM": 4170, "Total DPM": 10900, "Trans": 0},
      {"smiles": "C[N+]1(C)C[C@H](O)C[C@H]1C(=O)O", "Experimental DPM": 4930, "Total DPM": 12200, "Trans": 3.16},
      {"smiles": "C[N+](C)(C)CC(O)CC(=O)[O-]", "note": "(stereo not given)", "Experimental DPM": 11800, "Total DPM": 12200, "Trans": 94.2},
      {"smiles": "C[N+]1(C)CCCCC1C(=O)O", "note": "(stereo not given)", "Experimental DPM": 3850, "Total DPM": 10900, "Trans": 0}
    ]}
  ]
}
